Published values gathered from unrelated publications.
Compare with care: the assays were run in different laboratories.
Target: AP2-associated protein kinase 1 (AAK1, Homo sapiens, UniProt Q2M2I8)

| SMILES | effect on | method | tested at | remaining binding |
| --- | --- | --- | --- | --- |
| N#CC1(c2ccccn2)CCN(Cc2cc(C(=O)N3CCCC3)c(=O)n3ccccc23)CC1 | binding |  | 1 µM | 100% |
| O=C(NCC1CCOCC1)c1n[nH]cc1NC(=O)c1c(F)cccc1F | binding | competition with immobilised ligand | 1 µM | 86% |
| Cc1cnc(Nc2ccc(C(=O)N3CCC(N4CCCC4)CC3)cc2)nc1-c1cc2ccccc2s1 | binding | competition with immobilised ligand | 1 µM | 22% |
| O=C(NCc1ncc(C(F)(F)F)cc1Cl)c1ccc2c(c1)C1(CCS(=O)(=O)CC1)[C@H](C1CC1)N2S(=O)(=O)c1ccc(F)cc1 | binding |  | 1 µM | 99% |
| Cc1cnn2ncc(-c3ccnc(N(C)C)n3)c2c1 | binding |  | 1 µM | 91% |
| O=C(c1ccc(Nc2ncc(Cl)c(-c3cc4ccccc4s3)n2)cc1)N1CCC(N2CCCC2)CC1 | binding | competition with immobilised ligand | 1 µM | 29% |
| CCN1CCN(Cc2ccc(C(=O)Nc3ccc(C)c(Oc4ccc5c(c4)CC(=O)N5)c3)cc2C(F)(F)F)CC1 | binding | competition with immobilised ligand | 1 µM | 100% |
| CN(CCCC(F)(F)F)c1nccc(-c2cnn3ncccc23)n1 | binding |  | 1 µM | 100% |
| COc1cnc(Nc2cccc(S(N)(=O)=O)c2)nc1N1CCN(c2ccccc2)C(=O)C1 | binding | competition with immobilised ligand | 1 µM | 84% |
| C[C@H]1CCN(c2nccc(-c3cnn4ncccc34)n2)C1 | binding |  | 1 µM | 64% |
| Cc1nccc(COC(=O)N2C[C@@H]3[C@@H](CNC(=O)c4ccc5[nH]nnc5c4)[C@@H]3C2)n1 | binding |  | 1 µM | 100% |
| Nc1ncc2c(n1)-c1c([nH]c3ccc(C#CC4CC4)cc13)CCCC2 | binding | competition with immobilised ligand | 1 µM | 92% |
| N[C@@H]1CCN(c2nccc(-c3cnn4ncccc34)n2)C1 | binding |  | 1 µM | 73% |
| CCCCN(CCCC)C(=O)CN1C[C@H](c2cc(OC)c3c(c2)OCO3)[C@@H](C(=O)O)[C@@H]1CC(C)(C)CCC | binding |  | 1 µM | 100% |
| O=C(NCCCN1CCOCC1)c1ccc(Nc2nccc(-c3cc4ccccc4s3)n2)cc1 | binding | competition with immobilised ligand | 1 µM | 27% |
| C=CC(=O)N1CCC(C(=O)NCC(=O)N2CCN(c3nc(-c4cnc(N)nc4C(F)F)nc(N4CCOCC4)n3)CC2)CC1 | binding | competition with immobilised ligand | 1 µM | 100% |
| CN(C)c1ncc(F)c(-c2cnn3ncccc23)n1 | binding |  | 1 µM | 89% |
| CN(c1ccnc(CNc2nc(Nc3ccc4c(c3)CC(=O)N4)ncc2C(F)(F)F)n1)S(C)(=O)=O | binding |  | 1 µM | 27% |
| CN(c1nccc(-c2cnn3ncccc23)n1)C1CC1 | binding |  | 1 µM | 100% |
| O=C(Nc1cccnn1)N1CC(C/C=C/c2cncc(Oc3ccc(C(F)(F)F)cn3)n2)C1 | cell-free assay | competition with immobilised ligand | 1 µM | 100% |
| CN(C)c1nccc(-c2cnc3ncccn23)n1 | binding |  | 1 µM | 88% |
| C[C@@H](c1ccc(-n2cnc3c(N)ncnc32)cc1)N1CCc2nn(C)c(Cc3ccccc3)c2C1=O | binding | competition with immobilised ligand | 0.1 µM | 98% |
